# Rpn11 block – Rpn11 (PSMD14) deubiquitinase inhibitors, primary screen, biochemical, fluorescence polarization, uHTS; human 26S proteasome, Ub4-pepOG fluorescence polarization; 20S core pre-blocked with epoxomicin; hit rate 0.59% among 360,000; calls only at 20 µM; AID 588493, 2011;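 active = inhibition at 20 µM, scaled to each plate's controls, above about 33%, limit read from the data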
# TPT1 inhibitor – Candida albicans TPT1 enzyme inhibitors, primary screen, biochemical, fluorescence polarization | tRNA 2'-phosphotransferase TPT1 (Candida albicans SC5314) | inhibition, % at 5 µM | recombinant caTPT1, FP RNA substrate dephosphorylation | AID 1962, 2009 | hit rate 0.81% among 300,000;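 active = inhibition above the mean of all tested compounds plus 3 SD, set per screening campaign, cut at about 24% in these data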;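 note: plate controls were DMSO alone for no effect and ferristatin control at 100 nM for full effect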
# CSN inh – inhibitors of CSN-mediated cullin deneddylation, primary screen, biochemical, fluorescence polarization, uHTS | inhibition, % at 12.5 µM | Purified CSN, SCF-Nedd8-OG deneddylation | COP9 signalosome complex subunit 5 (Homo sapiens), Q92905 | hit rate 0.38% among 360,000 | AID 651999, 2013;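 active = pattern-corrected inhibition above about 35%, with an unprinted fluorescence ratio check between 0.5 and 1.5, limit read from the data, passing the limit was not always enough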;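 note: 0% = enzyme with substrate and 100% = substrate without enzyme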
# Target sequence (Q92905 whole entry, looked up, one chain of several): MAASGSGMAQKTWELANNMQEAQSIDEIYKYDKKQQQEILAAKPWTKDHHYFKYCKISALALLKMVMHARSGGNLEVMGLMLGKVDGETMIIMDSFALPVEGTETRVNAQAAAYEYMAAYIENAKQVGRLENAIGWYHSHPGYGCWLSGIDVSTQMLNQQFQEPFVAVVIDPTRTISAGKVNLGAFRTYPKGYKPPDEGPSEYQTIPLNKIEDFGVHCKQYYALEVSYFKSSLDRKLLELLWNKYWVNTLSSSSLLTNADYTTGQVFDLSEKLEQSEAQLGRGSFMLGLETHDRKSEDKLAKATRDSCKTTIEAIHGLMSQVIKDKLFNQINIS
#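 Schedule: reaction 90 min, room temperature / Assay system: HEK293T-derived human Csn5 enzyme / Input: Csn5 at 0.24 nM final / Measure: inhibition of Csn5 cleavage, % / Control set: substrate-only high control, full reaction low control / Technique: fluorescence polarization of the substrate / Buffer or medium: Tris/NaCl/DTT buffer, pH 7.5 / Reagent: SCFSkp2-Nedd8OG substrate at 10 nM final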
# HNF4A DNA FP – change in binding of human HNF4A to DNA, primary screen, biochemical, fluorescence polarization, FITC-DNA; Hepatocyte nuclear factor 4-alpha (Homo sapiens), P41235; 1 h; activity change, % at 10 µM; hit rate 0.3% among 360,000; AID 1224865, 2016; in the data active = activity change above about 30%, passing the limit was not always enough
# Active calls of the source: *; i = inactive; . = no result given; + = active, no number. Rows were chosen to be rich in hits. Some 1.5% of all compounds tested hit in one or more screens of this group.
SMILES,Rpn11 block,TPT1 inhibitor,CSN inh,HNF4A DNA FP
COc1ccc(-c2n[nH]c(=S)n2-c2ccc(C)cc2C)cc1,i,-2,1,36*
O=C(Nc1ccccc1C(F)(F)F)c1cc2ccccc2o1,i,3,2,2
CCCC12CN3CC(C)(CN(C1)C31C(=O)Nc3ccc(C)cc31)C2=O (centres undefined),i,1,3,5
COc1ccc(Cc2nc3ccccc3n2CC(=O)N/N=C/c2ccc(C)cc2O)cc1OC,i,-2,60*,39*
CN(C)c1ccc(/C=N/N(CCO)C2=NS(=O)(=O)c3ccccc32)cc1,.,-2,-73,131
Cc1cccc(C)c1NC(=O)NCCSc1snnc1C,i,-1,35*,-2
Cc1ccc(-c2csc3nc(-c4ccncc4)[nH]c(=O)c23)cc1,.,2,44*,77*
CCCCCCSc1ccc(-c2nc3ccc(C)cn3c2NCCCC)cc1OC,.,.,7,1
COc1ccc(C2=NN3C(C2)c2ccccc2OC3c2cccs2)cc1 (centres undefined),+,9,9,6
CC(C)OCCCNC(=O)c1c(N)n(/N=C/c2cccs2)c2nc3ccccc3nc12,i,-2,41*,4
CCCCn1cc(SCC(=O)O)c2ccccc21,i,-3,59*,-5
CCCCCCCCCCCCCCCC[n+]1ccc(/C=N/O)cc1,+,1,5,40*
Cn1c(=O)c2cc(S(=O)(=O)NC(C(=O)Nc3cccnc3)c3ccccc3)ccc2n(C)c1=O (centres undefined),i,-2,3,6
NC(=O)c1ccccc1NC(=O)c1cccc(C(=O)Nc2ccccc2C(N)=O)n1,i,-2,35*,3
O=C(N/N=C/c1ccc(OC(=O)c2cccc(F)c2)cc1)c1cccnc1,i,0,41*,-3
COc1ccc(OC)c(Nc2nc(-c3sc(NC(=O)c4ccccc4)nc3C)cs2)c1,.,36*,.,.
O=C(NN1C(=O)/C(=C/c2cc([N+](=O)[O-])ccc2O)SC1=S)c1ccccc1O,.,53*,.,.
Nc1cc(=O)nc(SCC(=O)N2CCN(c3ccccc3)CC2)n1-c1ccc(F)cc1,i,-4,-1,-6
O=c1cc(O)c2sc(Nc3cccc(C(F)(F)F)c3)nc2[nH]1,i,0,-12,5
Nc1nc(CN2CCCCCC2)nc(Nc2ccccc2)n1,i,2,4,1
CC(C)(C)NC(=O)C(c1ccc(C(F)(F)F)cc1)n1c(=O)c(-c2ccco2)nc2ccccc21 (centres undefined),.,.,27,42*
CCCC(C(=O)Nc1ccc(S(=O)(=O)Nc2ncccn2)cc1)c1ccccc1 (centres undefined),i,-3,0,34*
COc1ccc2nc(C)cc(Nc3ccc(C)cc3)c2c1,i,.,3,2
CC(=O)C1=C(C)NC(SCC(=O)c2ccc(F)cc2)=C(C#N)C1c1ccco1 (centres undefined),i,5,1,5
CC(OC(=O)c1ccccc1)C(=O)NCc1ccco1 (centres undefined),i,.,4,-4
SMILES,Rpn11 block,TPT1 inhibitor,CSN inh,HNF4A DNA FP
O=C(CSc1nnc(CNC(=O)c2c(F)cccc2F)o1)NCc1ccc2c(c1)OCO2,i,.,0,1
CN(C)c1ccc(/C=C/C(O)=C2/C(=O)N(C)C3(C)CC2c2ccccc2O3)cc1 (centres undefined),.,188*,.,.
CC(C)(C)NC(=O)C(c1ccc(O)cc1)N(C(=O)CCC(=O)Nc1ccccn1)c1ccc(F)cc1 (centres undefined),i,1,4,-2
CN(C(=O)CSc1ccc(S(=O)(=O)N2CCCCC2)cn1)c1ccccc1,i,.,0,-1
Cc1ccc(NC(=O)c2cc(-c3ccco3)nc3ccccc23)cc1S(=O)(=O)N1CCOCC1,i,12,37*,-24
C=CCN1C(=O)/C(=C/c2ccc(OCC(=O)O)cc2)S/C1=N/c1nccs1,i,1,6,4
Cc1ccn2c(NC3CCCCC3)c(-c3ccc(SC4CCCCC4)cc3)nc2c1,.,.,19,54*
COc1ccc(C2=NOC(Cn3nc(-c4ccccc4)cc3C(=O)NCc3ccc(C)cc3)C2)cc1 (centres undefined),i,.,35*,8
CCOc1ccc(C(=O)N/N=C/c2ccc(-c3ccc(S(=O)(=O)Nc4ncccn4)cc3)o2)cc1,i,5,7,-3
O=C(Nc1c(Cl)cccc1Cl)Oc1cccc2cccnc12,+,.,0,1
O=C(c1ccc2nc3ccccc3c(=O)n2c1)N1CCN(Cc2ccc3c(c2)OCO3)CC1,i,2,7,39*
NC1=NC(=Nc2cccc(S(N)(=O)=O)c2)c2ccccc21,i,-2,3,-1
Cc1ccc(S(=O)(=O)N2CCN(c3ccccc3)CC2)s1,i,.,-2,-2
Cc1cccc(C)c1NC(=O)CS(=O)CC(=O)Nc1ccc(N2CCOCC2)cc1 (centres undefined),i,-1,-1,1
Brc1cccc(-c2nc(-c3ccncc3)no2)c1,i,1,6,0
O=c1[nH]c2ccc(N=Cc3c(O)ccc4cc(Br)ccc34)cc2[nH]1,i,.,42*,17
CCOC(=O)[C@H]1[C@H]2COc3ccc(Cl)cc3[C@@H]2N2C(=O)CN(Cc3ccco3)C(=O)[C@@]12C,i,.,0,-6
Cc1c(C#N)c(O)[nH]c(=O)c1N=Nc1ccc(Cl)c(C(=O)O)c1,i,8,1,5
O=C(O)c1ccc(S(=O)(=O)NCC2CCCCC2)cc1,i,.,-3,72*
Oc1c(CN2CCc3ccccc3C2)cc(Cl)c2cccnc12,+,-2,-2,-2
O=C(CN1CCCC1c1ccc2c(c1)OCCO2)NC(=O)Nc1ccccc1F (centres undefined),i,.,4,0
O=C(/C=C/c1ccc2c(c1)S(=O)(=O)N(Cc1ccccc1)[C@H]2CC(=O)N1CCOCC1)N1CCOCC1,i,.,-1,0
CC(C)Cn1c(N)c(C(=O)CSc2nc3ccccc3n2C)c(=O)n(C)c1=O,i,0,-4,48*
O=C(COc1ccccc1)N[C@@H]1c2ccccc2CC[C@@H]1OCc1ccccc1,i,.,1,1
COc1ccccc1NC(=O)Cn1nnc(-c2ccccc2NC(=O)c2cccs2)n1,i,2,37*,0
CCOc1ccc(S(=O)(=O)N2CCC(C(=O)NCc3ccccn3)CC2)cc1C,i,3,5,1
